This is an account of results in ChEMBL document CHEMBL4732226, “Discovery of a potent G-protein-coupled receptor 119 agonist for the treatment of type 2 diabetes” (Bioorg Med Chem, 2021).

Data set [1] addresses T1, Glucose-dependent insulinotropic receptor (Homo sapiens, UniProt Q8TDV5).
T1 sequence (Q8TDV5 whole entry): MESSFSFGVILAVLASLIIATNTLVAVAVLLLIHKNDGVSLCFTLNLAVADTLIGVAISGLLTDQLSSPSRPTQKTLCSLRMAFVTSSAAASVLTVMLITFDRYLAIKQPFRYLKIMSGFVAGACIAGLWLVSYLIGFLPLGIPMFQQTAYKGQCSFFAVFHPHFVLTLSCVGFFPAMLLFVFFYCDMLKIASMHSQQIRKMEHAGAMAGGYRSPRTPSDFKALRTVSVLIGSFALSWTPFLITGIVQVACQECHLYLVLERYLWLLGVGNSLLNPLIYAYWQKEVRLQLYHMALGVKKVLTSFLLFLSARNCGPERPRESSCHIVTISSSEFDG
Kind of data set: Agonist activity at human GPR119 stably transfected in CHO-K1 cells assessed as increase in cAMP stimulation after 1 hr by enzyme immunoassay. Format: functional, cell-based.

The target in data set [2] is T2, Glucose-dependent insulinotropic receptor (Homo sapiens) (UniProt Q8TDV5).
T2 sequence (whole entry): T1 sequence (Q8TDV5 whole entry)
Kind of data set: Agonist activity at human GPR119 stably transfected in CHO-K1 cells assessed as increase in cAMP stimulation after 1 hr by enzyme immunoassay relative to AR231453. Format: functional, cell-based.

Data set [3] can be described thus: Elimination rate constant in Sprague-Dawley rat at 25 mg/kg, po up to 24 hrs. Format: ADME, organism-based. Particulars: in vivo. In short, it runs like this: (§1)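 Male SD rats fasted overnight, water ad libitum, fed 4 h after dosing. Single oral gavage of 25 mg/kg as a homogeneous suspension in 0.5% Tween 80 in 0.5% Na-CMC. Blood drawn into Na-heparin tubes at 0.25, 0.5, 1, 2, 4, 6, 8 and 24 h; plasma stored at -70°C. Parameters by non-compartmental analysis, with C0 taken as zero and BLQ samples set to zero.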

A short description of data set [4]: AUC(0 to t) in Sprague-Dawley rat at 25 mg/kg, po up to 24 hrs. Format: ADME, organism-based. Set-up: route oral, dose 25 mg/kg, time <=24. As to conditions: in vivo. The method, boiled down: as §1
The nature of data set [5]: Cmax in Sprague-Dawley rat at 25 mg/kg, po up to 24 hrs. Format: ADME, organism-based. Set-up: route oral, dose 25 mg/kg, time <=24. Particulars: in vivo. In short, it runs like this: as §1
Data set [6] in a line: AUC(0 to infinity) in Sprague-Dawley rat at 25 mg/kg, po up to 24 hrs. Format: ADME, organism-based. Set-up: route oral, dose 25 mg/kg, time <=24. As to conditions: in vivo. In short, it runs like this: as §1
The subject of data set [7] is Mus musculus. In words: Antidiabetic activity in glucose-stimulated […] mouse assessed as reduction in blood glucose level at 50 mg/kg, po pretreated for 30 mins followed by glucose-stimulation and measured up to 120 mins by OGTT method relative to control. Format: functional. Particulars: 0.5 h. Set-up: scale not given: the % may be the effect or the level left. In short, it runs like this: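 C57 mice aged 6–8 weeks were grouped by non-fasting glucose and fasted overnight. Single oral dose of 50 mg/kg; 30 min later basal bleed and oral glucose 3 g/kg. Serum glucose taken at 20, 40, 60 and 120 min. Change in glucose AUC calculated.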

Data set [8] in a line: Tmax in Sprague-Dawley rat at 25 mg/kg, po up to 24 hrs. Format: ADME, organism-based. As to conditions: in vivo. In short, it runs like this: as §1
Data set [9] is described as follows: Half life in Sprague-Dawley rat at 25 mg/kg, po up to 24 hrs. As to conditions: in vivo. Format: ADME, organism-based. In short, it runs like this: as §1

As usually defined, the EC50 is the midpoint of the concentration-response curve. In the case of `CCOC(=O)N1CCC(Oc2ncnc(Oc3cccc(/C=C4\SC(=O)NC4=O)c3)c2C)CC1`, the EC50 entry in data set [1] (cho-k1) is listed as “Not Active”.
In the case of `Cc1c(Oc2cccc(/C=C3\SC(=O)NC3=O)c2)ncnc1OC1CCN(C(=O)OCC(C)C)CC1`, the concentration giving a half-maximal response (EC50) entry in [1] (cho-k1) is “Not Active”.
Still for that read-out and setting: as for `COC(=O)N1CCC(Oc2ncnc(Oc3cccc(/C=C4\SC(=O)NC4=O)c3)c2C)CC1`, the entry is “Not Active”.
Usually Emax stands for the greatest response seen or fitted, relative to the assay's reference. For `CCOC(=O)N1CCC(Oc2cc(Oc3ccc(/C=C4\SC(=O)NC4=O)cc3)ncn2)CC1`, the EC50 in data set [1] (read-out: EC50) was 790 nM. The Emax in data set [2] (filed as agonist) worked out at 51.8%.
The matching figures for `CC(C)COC(=O)N1CCC(Oc2cc(Oc3ccc(/C=C4\SC(=O)NC4=O)cc3)ncn2)CC1`: 745 nM and 51%.
The matching figures for `COC(=O)N1CCC(Oc2ncnc(Oc3ccc(/C=C4\SC(=O)NC4=O)cc3)c2C)CC1`: 1410 nM and 53.3%.
The matching figures for `O=C1NC(=O)/C(=C/c2ccc(Oc3cc(OC4CCN(C(=O)OCc5ccccc5)CC4)ncn3)cc2)S1`: 107 nM and 88.3%.
In the case of `CCOC(=O)N1CCC(Oc2ncnc(Oc3ccc(/C=C4\SC(=O)NC4=O)cc3)c2C)CC1`, in data set [1] (read-out: EC50), the concentration giving a half-maximal response (EC50) stood at 157 nM. For the same compound, the maximum response (Emax) in data set [2] (filed as agonist) was 141%.
In the same order, the values of `Cc1c(Oc2cccc(/C=C3\SC(=O)NC3=O)c2)ncnc1OC1CCN(C(=O)OCc2ccccc2)CC1` are 106 nM and 138%.
The matching figures for `CC(C)COC(=O)N1CCC(Oc2cc(Oc3cccc(/C=C4\SC(=O)NC4=O)c3)ncn2)CC1`: 720 nM and 62.4%.
Regarding `CC(C)(C)OC(=O)N1CCC(Oc2cc(Oc3ccc(/C=C4\SC(=O)NC4=O)cc3)ncn2)CC1`, the Emax in data set [2] (filed as agonist) came to 122%.
`CC(C)c1noc(C2CCN(c3ncnc(Nc4ccc(S(C)(=O)=O)cc4F)c3[N+](=O)[O-])CC2)n1`: the 50% effective concentration (EC50) in [1] (read-out: EC50) came out at 6 nM. The Emax in data set [2] (filed as agonist) came to 100%.
In general, AUC(0-t) refers to the area under the concentration-time curve up to a stated or last time point. In general, Cmax refers to the maximum level reached in the sampled fluid or tissue. A word on the AUC(0-inf): it is the area under the concentration-time curve extrapolated to infinity. As a reminder, the Tmax is the time at which the peak concentration occurs. One may read the half-life as the time needed for the level to fall by half in the phase considered. In turn, `Cc1c(Oc2ccc(/C=C3\SC(=O)NC3=O)cc2)ncnc1OC1CCN(C(=O)OC(C)(C)C)CC1` gave a k el at 24 h in [3] of 4.44e-05 s⁻¹. Also, the exposure AUC(0-t) at 24 h in data set [4] is 8110 ng·h/mL. In [5], the Cmax is 835 ng/mL. In addition, in [6], the AUC(0-inf) was 8310 ng·h/mL. Besides, the Activity in data set [7] turned out to be 34.6%. Further, the Tmax in data set [8] is 2.25 h. Besides, the Emax in [2] (filed as agonist) is 68.8%. In data set [9], this compound had a half-life of 262 min.
On to `CC(C)(C)OC(=O)N1CCC(Oc2cc(Oc3cccc(/C=C4\SC(=O)NC4=O)c3)ncn2)CC1`, for which the EC50 in [1] (read-out: EC50) is 125 nM. Besides, the maximal response (Emax) in [2] (filed as agonist) was found to be 78.3%.
As to `COC(=O)N1CCC(Oc2cc(Oc3ccc(/C=C4\SC(=O)NC4=O)cc3)ncn2)CC1`, the half-maximal effective concentration (EC50) entry in [1] (cho-k1) is on record as “Not Active”.
Take `O=C1NC(=O)/C(=C/c2cccc(Oc3cc(OC4CCN(C(=O)OCc5ccccc5)CC4)ncn3)c2)S1`: the 50% effective concentration (EC50) in data set [1] (read-out: EC50) was determined as 153 nM. The Emax in data set [2] (filed as agonist) worked out at 98.3%.
As to `Cc1c(Oc2ccc(/C=C3\SC(=O)NC3=O)cc2)ncnc1OC1CCN(C(=O)OCC(C)C)CC1`, the Activity in data set [7] is 24%. For the same compound, the EC50 in data set [1] (read-out: EC50) amounted to 75.1 nM. Also, the maximal effect (Emax) in data set [2] (filed as agonist) was determined as 70.2%.
Turning to `COC(=O)N1CCC(Oc2cc(Oc3cccc(/C=C4\SC(=O)NC4=O)c3)ncn2)CC1`, the half-maximal effective concentration (EC50) in data set [1] (read-out: EC50) came to 1870 nM. Besides, the Emax in [2] stood at 33.7%.
In the case of `Cc1c(Oc2ccc(/C=C3\SC(=O)NC3=O)cc2)ncnc1OC1CCN(C(=O)OCc2ccccc2)CC1`, the concentration for a half-maximal effect (EC50) in data set [1] (read-out: EC50) was determined as 805 nM. The Emax in data set [2] (filed as agonist) is 43.3%.
In the same order, the values of `CCOC(=O)N1CCC(Oc2cc(Oc3cccc(/C=C4\SC(=O)NC4=O)c3)ncn2)CC1` are 819 nM and 43.3%.
